# How the values were obtained:
# [1] = Inhibition of Enterovirus D68 US/KY/14-18953 2A protease expressed in Escherichia coli BL21(DE3) using Dabcyl-KIRIVNT/GPGEGGE-Edans as substrate incubated for 2 hrs by FRET assay
# enterovirus D68 [2] = experiment: Antiviral activity against enterovirus D68 US/MO/14-18947 infected in human RD cells assessed as reduction in virus induced cytopathic effect by neutral red staining based CPE assay; assay type: functional, organism-based; details: Enterovirus D, US/MO/14-18947, RD
# Procedure, shortened: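 RD cells seeded overnight to ~90% confluency, washed with PBS containing Mg/Ca, infected with virus in DMEM/2% FBS/30 mM MgCl2 for at least 1 h at 33 °C, then compound added. Cells stained with 66 μg/mL neutral red for 2 h; uptake read at 540 nm. EC50 from dose-response fit; mean ± SD of two independent experiments, three repeats each.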
# [3] = (§1) Cytotoxicity against human RD cells assessed as reduction in cell viability by neutral red staining based CPE assay; assay type: toxicity; details: RD cells
# Procedure, shortened: (§2)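 Uninfected RD cells, grown overnight to ~90% confluency, treated with compound under otherwise the same handling as the antiviral assay. Viability by neutral red uptake (66 μg/mL, 2 h, absorbance 540 nm). CC50 from best-fit dose-response curve; mean ± SD of two independent experiments, three repeats each.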
# [4] = Binding affinity to Enterovirus D68 US/KY/14-18953 2A protease expressed in Escherichia coli BL21(DE3) assessed as inhibition constant using Dabcyl-KIRIVNT/GPGEGGE-Edans as substrate incubated for 2 hrs by FRET assay
# Procedure, shortened: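 Progression-curve kinetics: FRET substrate at 40 μM final in 50 mM Tris pH 7.0, 100 mM NaCl, 2 mM DTT, 10% glycerol with varying inhibitor; reaction started by adding 2Apro to 0.4 μM final. Fluorescence (ex 360/40, em 460/40 nm) read every 71 s for 2 h at 30 °C. Curves fitted by the Morrison equation or an earlier-described equation.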
# enterovirus D68 [5] = experiment: Antiviral activity against enterovirus D68 US/MO/14-18947 infected in human RD cells assessed as reduction in virus plaque formation measured after 3 days by neutral red staining assay; assay type: functional, organism-based; details: Enterovirus D, US/MO/14-18947, RD, 72 h
# Procedure, shortened: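 RD cells infected with virus in DMEM/2% FBS/30 mM MgCl2 for at least 1 h at 33 °C, then given compound under a 1.2% avicel microcrystalline cellulose overlay. Cells stained after 3 days and plaques counted. EC50 from curve fitting; mean ± SD of two repeats.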
# enterovirus D68 [6] = experiment: Antiviral activity against enterovirus D68 US/MO/14-18949 infected in human RD cells assessed as reduction in virus induced cytopathic effect by neutral red staining based CPE assay; assay type: functional, organism-based; details: Enterovirus D, US/MO/14-18949, RD
# Procedure, shortened: (§3)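 RD cells were seeded overnight to about 90% confluency and washed with PBS containing Ca/Mg. They were infected with virus in DMEM with 2% FBS and 30 mM MgCl2 for at least 1 h at 33 °C in 5% CO2, then compound was added. Viability was read by neutral red staining (66 μg/mL, 2 h) at A540. EC50 was taken from dose-response curve fits.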
# enterovirus D68 [7] = experiment: Antiviral activity against enterovirus D68 US/IL/14-18952 infected in human RD cells assessed as reduction in virus induced cytopathic effect by neutral red staining based CPE assay; assay type: functional, organism-based; details: Enterovirus D, US/IL/14-18952, RD; procedure, shortened: as §3
# enterovirus D68 [8] = experiment: Antiviral activity against enterovirus D68 US/IL/14-18956 infected in human RD cells assessed as reduction in virus induced cytopathic effect by neutral red staining based CPE assay; assay type: functional, organism-based; details: Enterovirus D, US/IL/14-18956, RD; procedure, shortened: as §3
# enterovirus D68 [9] = experiment: Antiviral activity against enterovirus D68 US/KY/14-18953 infected in human RD cells assessed as reduction in virus induced cytopathic effect by neutral red staining based CPE assay; assay type: functional, organism-based; details: Enterovirus D, US/KY/14-18953, RD; procedure, shortened: as §3
# Cytochrome P450 1A2 = molecular target: T1, Cytochrome P450 1A2 (Homo sapiens, UniProt P05177); experiment: Inhibition of CYP1A2 (unknown origin); assay type: ADME
# T1 sequence (P05177 whole entry): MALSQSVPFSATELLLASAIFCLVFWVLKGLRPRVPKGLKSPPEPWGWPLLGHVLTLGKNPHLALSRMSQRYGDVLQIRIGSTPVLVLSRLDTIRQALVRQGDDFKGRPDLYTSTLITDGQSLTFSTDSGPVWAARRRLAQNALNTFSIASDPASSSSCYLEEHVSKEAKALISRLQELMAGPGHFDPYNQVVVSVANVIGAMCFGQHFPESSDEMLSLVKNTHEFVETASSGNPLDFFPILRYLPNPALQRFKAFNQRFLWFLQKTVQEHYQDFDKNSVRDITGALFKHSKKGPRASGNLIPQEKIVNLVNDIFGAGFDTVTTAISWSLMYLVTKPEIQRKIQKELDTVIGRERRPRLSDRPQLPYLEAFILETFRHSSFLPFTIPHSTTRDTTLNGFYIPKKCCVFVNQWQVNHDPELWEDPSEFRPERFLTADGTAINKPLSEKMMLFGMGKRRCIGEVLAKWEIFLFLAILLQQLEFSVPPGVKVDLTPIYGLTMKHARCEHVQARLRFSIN
# Cytochrome P450 2C9 = Cytochrome P450 2C9 (Homo sapiens, UniProt P11712); experiment: Inhibition of CYP2C9 (unknown origin); assay type: ADME
# Sequence of Cytochrome P450 2C9 (P11712 whole entry): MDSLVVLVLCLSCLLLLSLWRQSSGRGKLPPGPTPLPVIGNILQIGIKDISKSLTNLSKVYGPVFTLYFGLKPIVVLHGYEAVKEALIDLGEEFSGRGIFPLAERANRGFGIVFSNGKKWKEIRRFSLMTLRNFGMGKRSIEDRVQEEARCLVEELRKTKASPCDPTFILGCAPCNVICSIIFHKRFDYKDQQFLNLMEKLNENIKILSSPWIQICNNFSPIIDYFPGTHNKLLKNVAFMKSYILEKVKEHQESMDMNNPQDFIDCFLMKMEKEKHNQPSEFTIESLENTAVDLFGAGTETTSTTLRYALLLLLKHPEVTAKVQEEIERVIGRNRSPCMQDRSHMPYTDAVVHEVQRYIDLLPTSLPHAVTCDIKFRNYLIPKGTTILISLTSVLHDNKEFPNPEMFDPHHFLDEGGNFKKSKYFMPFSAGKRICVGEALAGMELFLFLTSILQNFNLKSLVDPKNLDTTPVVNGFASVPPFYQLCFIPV
# Cytochrome P450 2C19 = Cytochrome P450 2C19 (Homo sapiens, UniProt P33261); experiment: Inhibition of CYP2C19 (unknown origin); assay type: ADME
# Sequence of Cytochrome P450 2C19 (P33261 whole entry): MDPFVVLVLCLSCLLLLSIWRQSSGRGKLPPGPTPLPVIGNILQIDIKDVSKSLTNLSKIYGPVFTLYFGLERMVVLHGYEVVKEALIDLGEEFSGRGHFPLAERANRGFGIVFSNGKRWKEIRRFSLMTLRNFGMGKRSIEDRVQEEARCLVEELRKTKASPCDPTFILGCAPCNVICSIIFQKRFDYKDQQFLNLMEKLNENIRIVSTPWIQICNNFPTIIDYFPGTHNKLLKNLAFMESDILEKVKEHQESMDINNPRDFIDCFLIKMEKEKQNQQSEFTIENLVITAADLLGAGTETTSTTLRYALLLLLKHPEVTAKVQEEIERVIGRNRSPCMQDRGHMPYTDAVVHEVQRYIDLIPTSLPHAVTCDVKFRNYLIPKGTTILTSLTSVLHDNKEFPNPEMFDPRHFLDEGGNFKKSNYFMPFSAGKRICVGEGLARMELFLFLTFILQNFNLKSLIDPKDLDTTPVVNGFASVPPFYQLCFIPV
# Cytochrome P450 2D6 = Cytochrome P450 2D6 (Homo sapiens, UniProt P10635); experiment: Inhibition of CYP2D6 (unknown origin); assay type: ADME
# Sequence of Cytochrome P450 2D6 (P10635 whole entry): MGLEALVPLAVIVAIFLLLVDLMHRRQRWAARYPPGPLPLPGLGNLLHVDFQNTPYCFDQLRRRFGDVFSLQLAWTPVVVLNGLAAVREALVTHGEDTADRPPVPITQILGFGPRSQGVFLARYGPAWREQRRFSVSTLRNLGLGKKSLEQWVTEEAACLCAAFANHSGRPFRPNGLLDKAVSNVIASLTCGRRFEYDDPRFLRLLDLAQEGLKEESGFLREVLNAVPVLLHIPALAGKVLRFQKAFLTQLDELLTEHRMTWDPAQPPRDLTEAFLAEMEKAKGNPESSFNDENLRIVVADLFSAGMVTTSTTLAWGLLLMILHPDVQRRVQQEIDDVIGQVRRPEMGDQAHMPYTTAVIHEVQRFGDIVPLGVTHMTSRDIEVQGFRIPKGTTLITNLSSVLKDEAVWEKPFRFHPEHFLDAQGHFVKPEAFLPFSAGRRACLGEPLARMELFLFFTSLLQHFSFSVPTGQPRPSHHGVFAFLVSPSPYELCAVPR
# Cytochrome P450 3A = Cytochrome P450 3A (Homo sapiens, UniProt P08684+P20815+Q9HB55+P24462); experiment: Inhibition of CYP3A (unknown origin); assay type: ADME, protein assay
# [10] = Toxicity in BALB/c mouse assessed as survival at 100 mg/kg, ip administered on day 1 and followed by 200 mg/kg, ip on day 3, 300 mg/kg, ip on day 7, 400 mg/kg, ip on day 12 measured after 16 days of initial dose; assay type: organism-based; details: in vivo, 1000 mg/kg, 384 h, time 16 day
# Procedure, shortened: (§4)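 Three female BALB/c mice of about 19 g each received i.p. doses in corn oil with 10% DMSO, escalating in the same animals. They were given 100 mg/kg first, then 200, 300 and 400 mg/kg on days 1, 3, 7 and 12, with time for elimination between doses. Body weight and general health were monitored throughout the study.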
# [11] = Toxicity in BALB/c mouse assessed as mortality at 100 mg/kg, ip administered on day 1 and followed by 200 mg/kg, ip on day 3, 300 mg/kg, ip on day 7, 400 mg/kg, ip on day 12 measured after 16 days of initial dose; assay type: organism-based; details: in vivo, 384 h, time 16 day; procedure, shortened: as §4
# [12] = Toxicity in BALB/c mouse assessed as change in body weight at 100 mg/kg, ip administered on day 1 and followed by 200 mg/kg, ip on day 3, 300 mg/kg, ip on day 7, 400 mg/kg, ip on day 12 measured after 16 days of initial dose; assay type: organism-based; details: in vivo, 384 h, time 16 day; procedure, shortened: as §4
# RD = experiment: as §1; assay type: toxicity; details: rd; procedure, shortened: as §2
Structure (SMILES),IC50 [1] [nM],EC50 (enterovirus D68 [2]) [nM],CC50 [3] [nM],Ki [4] [nM],EC50 (enterovirus D68 [5]) [nM],EC50 (enterovirus D68 [6]) [nM],EC50 (enterovirus D68 [7]) [nM],EC50 (enterovirus D68 [8]) [nM],EC50 (enterovirus D68 [9]) [nM],IC50 (Cytochrome P450 1A2) [nM],IC50 (Cytochrome P450 2C9) [nM],IC50 (Cytochrome P450 2C19) [nM],IC50 (Cytochrome P450 2D6) [nM],IC50 (Cytochrome P450 3A) [nM],Activity [10],Activity [11],Activity [12],CC50 (RD) [nM]
CC(C)(C)[C@H](NC(=O)CC12CC3CC(CC(C3)C1)C2)C(=O)N1C[C@@H]2CCC[C@@H]2[C@H]1C(=O)N[C@H](C(=O)C(=O)NC1CC1)C1CCCCC1,90,130,> 150000,51.4,15.9,101,269,246,46.7,> 50000,> 50000,> 50000,> 50000,570,Non-Toxic,Non-Toxic,Non-Toxic,–
CC(C)(C)[C@H](NC(=O)CC12CC3CC(CC(C3)C1)C2)C(=O)N1C[C@@H]2CCC[C@@H]2[C@H]1C(=O)N[C@@H](Cc1ccccc1)C(=O)C(=O)NC1CC1,90,250,–,–,–,–,–,–,–,–,–,–,–,–,–,–,–,17400
CC(C)(C)[C@H](NC(=O)CC12CC3CC(CC(C3)C1)C2)C(=O)N1C[C@@H]2CCC[C@@H]2[C@H]1C(=O)N[C@H](C(=O)C(=O)NC1CC1)C1CCCC1,200,110,> 150000,112,15.9,–,–,–,–,–,–,–,–,–,–,–,–,–
CCC[C@H](NC(=O)[C@@H]1[C@H]2CCC[C@H]2CN1C(=O)[C@@H](NC(=O)[C@@H](NC(=O)c1cnccn1)C1CCCCC1)C(C)(C)C)C(=O)C(=O)NC1CC1,180,450,–,824,52.1,368,828,836,209,–,–,–,–,–,–,–,–,83200

# Source: ChEMBL document CHEMBL5370639, “Structure-Based Lead Optimization of Enterovirus D68 2A Protease Inhibitors” (J Med Chem, 2023)
